Screening results deposited in PubChem BioAssay by several laboratories.
An excerpt weighted towards active compounds, which were near 3.8% of everything screened.
TMEM16A act: activates or potentiates the mouse TMEM16A chloride channel; Q8BHY3; HEK293 TMEM16A/YFP-H148Q/I152L, iodide quench fluorescence; hits give low values; B-score at 10 µM; hit rate 0.3% among 340,000; AID 623877;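 active = fluorescence-ratio B-score plate-corrected deviation score at least 3 library SD below zero, with starting fluorescence score within 5 deviations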;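 note: channel opened by trigger with iodide after compound preincubation; score built on the fluorescence ratio of max minus min over baseline; more negative score means more quench and so TMEM16A activation or potentiation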
Target sequence (Q8BHY3 whole entry, looked up): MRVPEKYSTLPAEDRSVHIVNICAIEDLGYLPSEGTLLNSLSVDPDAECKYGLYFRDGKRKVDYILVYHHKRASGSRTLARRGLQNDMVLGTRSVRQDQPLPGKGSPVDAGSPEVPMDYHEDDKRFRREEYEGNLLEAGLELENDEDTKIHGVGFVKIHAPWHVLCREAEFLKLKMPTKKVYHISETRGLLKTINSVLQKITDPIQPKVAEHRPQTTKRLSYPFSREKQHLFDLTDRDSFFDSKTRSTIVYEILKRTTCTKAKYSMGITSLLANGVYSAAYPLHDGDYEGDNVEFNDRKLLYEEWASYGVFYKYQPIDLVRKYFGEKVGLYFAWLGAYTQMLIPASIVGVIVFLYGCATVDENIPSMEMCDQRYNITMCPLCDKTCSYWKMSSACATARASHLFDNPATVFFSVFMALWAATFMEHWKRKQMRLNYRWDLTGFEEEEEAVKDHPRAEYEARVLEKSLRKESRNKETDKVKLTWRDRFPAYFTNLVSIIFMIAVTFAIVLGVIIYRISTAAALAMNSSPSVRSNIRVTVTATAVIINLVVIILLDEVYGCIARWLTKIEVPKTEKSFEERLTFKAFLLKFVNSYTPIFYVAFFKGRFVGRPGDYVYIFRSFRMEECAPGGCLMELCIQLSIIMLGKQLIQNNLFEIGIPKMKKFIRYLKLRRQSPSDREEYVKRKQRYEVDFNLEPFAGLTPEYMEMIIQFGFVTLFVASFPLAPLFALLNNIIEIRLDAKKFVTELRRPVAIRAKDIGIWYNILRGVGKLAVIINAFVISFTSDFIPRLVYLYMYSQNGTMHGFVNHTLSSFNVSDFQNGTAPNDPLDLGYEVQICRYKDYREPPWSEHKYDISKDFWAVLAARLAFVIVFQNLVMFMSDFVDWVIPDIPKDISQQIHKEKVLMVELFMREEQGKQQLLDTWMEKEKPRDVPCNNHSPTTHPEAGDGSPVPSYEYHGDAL
ANO1 block: inhibitors of mouse TMEM16A calcium-activated chloride channel | Q8BHY3 | HEK293 TMEM16A/YFP iodide influx fluorescence, ionomycin | normalized B-score (activity score, 25-100; higher = stronger inhibition) at 10 µM | hit rate 1.2% among 310,000;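 active = ratio plate-corrected score three or more library SD toward inhibition, starting fluorescence score within five deviations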;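 note: score derived from kinetic fluorescence span divided by baseline fluorescence per well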
CSC inhib: blocks cancer stem cells; hit rate 1.1% among 300,000; inhibition, % at 7.5 µM; cancer stem cell-like cells viability, luminescence; in the data active = inhibition above about 75%; tested in HMLE shEcad cells
MC4R barr agon: agonists of human melanocortin 4 receptor (MC4R) beta-arrestin; P32245; U2OS MC4R beta-arrestin complementation, luminescence; percent of melanotan II response, DMSO zero; activation, % at 8.9 µM; hit rate 0.98% among 360,000; AID 540308;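 active = activation above a per-plate cutoff, the mean activation of sample wells on that plate plus 3 SD, cut at about 8% in these data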
Beta apoptosis: beta cell apoptosis inhibition | INS-1E cytokine-induced death, ATP luminescence, 48 h; percent of positive-control rescue, neutral wells zero | protection from apoptosis, % (concentration not given with the values) | hit rate 0.8% among 300,000;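 active = Every replicate reaches about 75%, or at least half do and their mean reaches it too, limit read from the data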;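 note: higher means more ATP so stronger rescue from cytokine killing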
MC4R antag cAMP: antagonists of human melanocortin 4 receptor (MC4R); P32245; MC4R-expressing cells, MTII-stimulated cAMP, LANCE TR-FRET; inhibition, % at 6.5 µM; hit rate 0.48% among 360,000; AID 540295;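 active = inhibition above its plate's cutoff, the mean of tested wells on that plate plus 3 SD, cut at about 29% in these data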
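System: U2OS-MC4R stable cell line; Technique: Eu-cAMP/anti-cAMP TR-FRET, emission 671 nm; Repeats: single well per compound; Also added: Melanotan II; Dosing: one concentration, 6.5 µM nominal; Schedule: 30-min compound, 1-h challenge, 1-h detection, room temperature.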
A number is an active result; - = inactive; . = no result shown; + = active, no number.

SMILES	TMEM16A act	ANO1 block	CSC inhib	MC4R barr agon	Beta apoptosis	MC4R antag cAMP
CC[C@H](C)/C=C(C)/C=C/C(=O)Cc1cc(O)c(C)c(O)c1C=O	-13	-	-	-	-	-
O=P(c1ccccc1)(c1ccccc1)c1ccccc1C(Br)Br	.	.	.	-	.	-
Cc1cccc(CSC(Nc2ccc(F)cc2)=C(C#N)C#N)c1	-	100	-	-	106	-
Nc1nnnn1/N=C/c1ccccc1OCc1ccc(Cl)cc1	-	-	-	8.3	-	-
O=C(Nc1ccc(F)cc1)c1nc(S(=O)(=O)Cc2ccccc2)ncc1Cl	-	-	108	-	-	-
NCCNc1ccc(C(=O)N2c3ccccc3Sc3ccccc32)cc1[N+](=O)[O-]	-	-	91.8	-	-	-
Cc1cc(C(=O)Nc2ccc(Br)cc2F)n(-c2ccccc2)n1	-	-	-	-	-	-
COc1ccc(NC(=O)Cn2cnc3ccccc3c2=O)cc1OC	-	-	-	-	.	-
COc1ccc(CC(N)c2csc(NC(=O)Nc3ccc(F)cc3)n2)cc1 (stereo unspecified)	.	.	.	-	.	-
CCOc1ccccc1-c1nc(-c2ccc(NC(=O)c3ccc(Br)o3)cc2)no1	.	-	-	.	-	.
O=[N+]([O-])/C=C/c1cn(Cc2ccc(Cl)cc2)c2ccccc12	-	-	99	-	-	-
Cc1cc(NC(=O)COC(=O)C(Nc2ccc(C(F)(F)F)cc2Cl)C(C)C)no1 (stereo unspecified)	-	100	-	-	-	-
C=CC[C@@H](CC(=O)N[C@H](CO)Cc1ccccc1)C(=O)N[C@@H](COC(=O)[C@@H](CC=C)CC(=O)OC(C)(C)C)Cc1ccccc1	.	.	-	-	-	-
O=S(=O)(N/N=C\c1cccc(F)c1)c1ccccc1	-	-	-	-	-	-
COCOCCn1cc(CN2CCS(=O)(=O)N(Cc3ccc(-c4ccc(Cl)nc4)cc3)C(C(C)C)C2=O)nn1 (stereo unspecified)	.	.	.	-	.	-
O=C(/C=C/c1ccc(Cl)cc1Cl)NCCSCc1ccccc1	-	100	-	-	-	-
Cc1ccc(NC(=O)NNC(=O)c2snnc2C)cc1	-	-	-	-	-	-
O=C(CSC(=S)N1CCCC1)Nc1ncc(Cl)cc1Cl	-	-	-	-	-	-
Cc1cccc(Nc2c(F)c(F)c(F)c(F)c2C(=O)O)c1	-	-	-	-	-	-
CC(C)Cn1c(N)c(C(=O)COC(=O)C2CC(=O)N(Cc3ccccc3Cl)C2)c(=O)n(C)c1=O (stereo unspecified)	-4.6	-	-	-	-	-
COc1ccc(OC)c2c1sc(=NC(=O)c1cccc(N3C(=O)CCC3=O)c1)n2C	-	-	-	-	-	-
CC(OC(=O)c1cccs1)C(=O)NC1CCCCC1C (stereo unspecified)	-	.	96	-	-	-
CCN(CC)C(=O)c1ccc(S(=O)(=O)N2CCC(c3nc4ccccc4s3)CC2)cc1	-	-	-	-	99.8	-
COc1cc2c(cc1NC(=O)c1cccc(S(=O)(=O)N(C)C)c1)oc1ccccc12	-	-	126.4	-	-	-
O=[N+]([O-])c1ccc(S(=O)(=O)NCC(c2ccco2)N2CCc3ccccc3C2)cc1 (stereo unspecified)	-	-	-	-	-	-
SMILES	TMEM16A act	ANO1 block	CSC inhib	MC4R barr agon	Beta apoptosis	MC4R antag cAMP
Cc1ccc(-c2nc3c(c(=O)[nH]c(=O)n3Cc3ccccc3)n2C)s1	.	-	-	.	-	.
O=c1cc(-c2ccccc2Cl)oc2cc(O)cc(O)c12	-	-	-	-	-	-
Cc1ccc(C)c(NC(=O)CCN2CCCCC2)c1	-	-	-	-	-	-
CCN(CC(=O)Nc1ccc(N2CCOCC2)cc1)C(=O)Cc1ccccc1	-32	.	.	-	-	-
COc1cccc(C(=O)Oc2c(CN3CCOCC3)cc(Cl)c3cccnc23)c1	-	-	-	-	90	-
CSc1ncccc1C(=O)Nc1nc2ccc(Oc3ccccc3)cc2s1	-	-	78.1	-	-	-
COc1cccc(Cn2c(NCc3ccco3)nc3c2c(=O)n(C)c(=O)n3C)c1	.	-	-	.	94.5	.
Cn1nc(C(=O)NC2CCCCC2)c2c1-c1ccccc1SC2	-	-	-	-	-	-
Cc1nn(C)c(C)c1CN(C)S(=O)(=O)c1ccc(F)cc1	-	-	-	-	-	-
O=C(Nc1ccc2oc(-c3cccnc3)nc2c1)c1ccc2c(c1)OCCO2	-	-	-	-	-	-
O=C(/C(=C/c1ccc(Cl)cc1)c1nc2ccccc2[nH]1)c1ccccc1	-	-	-	-	104	-
O=C(Cn1c2[n+](c3ccc(C(F)(F)F)cc31)CCCCC2)Nc1ccc(Br)cc1	-	-	-	-	-	29.6
C/C(=N\NC(=O)c1cc(-c2cccc([N+](=O)[O-])c2)n[nH]1)c1ccccc1O	-	-	80	-	.	-
CCN(CC)c1ccc(C=Nc2ccc(OC)c(S(=O)(=O)N3CCOCC3)c2)c(O)c1	-	.	-	-	-	-
COC(=O)c1cc(NC(=O)c2ccc(-c3ccccc3)cc2)ccc1Cl	-	-	-	9.3	-	-
Clc1ccccc1Nc1nnc(-c2ccncc2)s1	-	-	-	-	75	-
Cc1ccc(C(=O)Nc2ncc(C)s2)o1	-	-	-	-	-	-
CC1CCCCC1NS(=O)(=O)c1ccc(S(=O)(=O)NCc2ccncc2)cc1 (stereo unspecified)	.	-	.	.	77	.
Cc1ccc(C(=O)Cn2nnc3c(sc4nc5c(c(-c6ccccc6)c43)CCC5)c2=O)cc1	-	-	85.8	-	-	-
CC(NC(=O)c1ccco1)C(=O)OCC(=O)N1CCCCCC1 (stereo unspecified)	-	.	-	-	-	-
Cc1ccc(S(=O)(=O)N2CCN(CC(=O)Nc3ccccc3C(=O)NC3CC3)CC2)cc1	-	.	.	-	.	-
CCN(CC)C(=O)c1cccc(-c2csc(C(O)c3ccc(F)c(OC)c3)n2)c1 (stereo unspecified)	.	.	.	-	.	-
COc1cccc(NC(=O)C2CCN(C(=O)[C@@H]3Cc4ccccc4CN3)CC2)c1	-	-	-	-	-	-
CC(=O)Nc1cccc(C(=O)NC2CCCc3c2cnn3-c2cc(C)cc(C)c2)c1 (stereo unspecified)	-	-	-	-	-	-
O=C(NCc1c(Cl)cccc1Oc1ccccc1)c1ccccc1	-	-	-	-	.	-
CC(C)CC(=O)NC(c1cccs1)c1ccc2cccnc2c1O (stereo unspecified)	-	-	102	-	110	-
